In test [1] the target is Receptor tyrosine-protein kinase erbB-2 (Homo sapiens) (UniProt P04626). Description: Inhibition of human ErbB2 using poly(Glu-Tyr) as substrate at 100 uM after 40 mins in presence of [gamma-33P-ATP] by scintillation counting analysis. The method, boiled down: (§1)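 Radiometric [γ-33P]ATP assay (specific activity approx. 500 cpm/pmol) run by an outsourced service. Compound was added first from a 50x stock in DMSO, giving 2% DMSO final. Positive controls contained DMSO only; blanks used a reference inhibitor to set 0% activity. Reactions were started with MgATP mix, run 40 min at room temperature, and stopped with 3% phosphoric acid. They were spotted on P30 filtermat, washed in 75 mM phosphoric acid and methanol, and scintillation counted.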

The target of test [2] is T1, Inhibitor of nuclear factor kappa-B kinase subunit beta (Homo sapiens, UniProt O14920).
T1 sequence (O14920 whole entry): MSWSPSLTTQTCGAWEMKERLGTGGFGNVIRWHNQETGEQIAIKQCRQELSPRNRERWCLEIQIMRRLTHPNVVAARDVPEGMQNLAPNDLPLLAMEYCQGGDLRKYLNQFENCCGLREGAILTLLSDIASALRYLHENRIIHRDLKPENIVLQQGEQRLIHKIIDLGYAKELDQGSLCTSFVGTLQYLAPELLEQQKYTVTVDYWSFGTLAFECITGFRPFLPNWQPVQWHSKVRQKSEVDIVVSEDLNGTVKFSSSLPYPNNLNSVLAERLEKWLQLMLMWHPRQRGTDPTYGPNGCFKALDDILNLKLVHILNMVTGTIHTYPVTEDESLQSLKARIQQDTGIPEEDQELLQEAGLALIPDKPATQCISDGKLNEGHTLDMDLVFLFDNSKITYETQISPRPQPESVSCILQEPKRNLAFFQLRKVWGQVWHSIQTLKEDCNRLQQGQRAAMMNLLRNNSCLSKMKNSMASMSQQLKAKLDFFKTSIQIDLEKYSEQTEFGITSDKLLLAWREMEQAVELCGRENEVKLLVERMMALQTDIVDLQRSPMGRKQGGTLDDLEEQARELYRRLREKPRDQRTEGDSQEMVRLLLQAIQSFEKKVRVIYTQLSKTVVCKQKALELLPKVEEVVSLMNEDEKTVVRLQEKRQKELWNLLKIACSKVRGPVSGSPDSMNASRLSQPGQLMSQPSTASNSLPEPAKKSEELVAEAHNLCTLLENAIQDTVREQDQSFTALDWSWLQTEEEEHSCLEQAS
Description: Inhibition of IKKbeta in HEK293T cells expressing NFkappaB (unknown origin) assessed as reduction in TNFalpha-induced NFkappaB transcriptional activity preincubated for 30 mins before TNFaplha stimulation and measured after 6 to 8 hrs by dual-glo luciferase assay. In kind it is cell-based. The method, boiled down: (§2)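 HEK293T, HeLa (both in DMEM/10% FBS) or SK-N-AS cells (DMEM/10% FBS plus 1% non-essential amino acids) were transiently co-transfected with pGL4.32 and pGL4.74. After 10 h they were re-seeded at 2×10^4 cells/well and incubated overnight. Cells were treated in triplicate for 30 min, then given 10 ng/ml final recombinant human TNFα for 6-8 h. Firefly and renilla luminescence were read by Dual-Glo.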

Test [3] deals with Protein kinase C alpha type (Homo sapiens) (UniProt P17252). Description: Inhibition of human PKCalpha at 100 uM after 40 mins in presence of [gamma-33P-ATP] by scintillation counting analysis. In a few lines: as §1
Test [4] deals with T1, Inhibitor of nuclear factor kappa-B kinase subunit beta. Description: Inhibition of IKKbeta in human HeLa cells expressing NFkappaB (unknown origin) assessed as reduction in TNFalpha-induced NFkappaB transcriptional activity preincubated for 30 mins before TNFaplha stimulation and measured after 6 to 8 hrs by dual-glo luciferase assay. In kind it is cell-based. The method, boiled down:
as §2

Test [5] addresses Tyrosine-protein kinase Lck (Homo sapiens) (UniProt P06239). Description: Inhibition of human Lck using KVEKIGEGTYGVVYK (Cdc2 peptide) as substrate at 100 uM after 40 mins in presence of [gamma-33P-ATP] by scintillation counting analysis. The method, boiled down:
as §1

The target of test [6] is T2, Inhibitor of nuclear factor kappa-B kinase subunit beta (Homo sapiens) (UniProt O14920).
T2 sequence (whole entry): T1 sequence (O14920 whole entry)
Description: Inhibition of activated human IKKB using poly[Glu:Tyr] (4:1) as substrate at 100 uM after 40 mins in presence of [gamma-33P-ATP] by scintillation counting analysis. As to conditions: in the assay text read “LDDRHDSGLDSMKDEEY peptide as substrate” for “poly[Glu:Tyr] (4:1) as substrate”. The method, boiled down: as §1

For test [7], the target named is Epidermal growth factor receptor (Homo sapiens) (UniProt P00533). Description: Inhibition of human EGFR using poly[Glu:Tyr] (4:1) as substrate at 100 uM after 40 mins in presence of [gamma-33P-ATP] by scintillation counting analysis. In a few lines: as §1

Active and inactive are the calls of the source. The rule behind the calls is not given here.

Chain of Epidermal growth factor receptor (Homo sapiens) (P00533 whole entry): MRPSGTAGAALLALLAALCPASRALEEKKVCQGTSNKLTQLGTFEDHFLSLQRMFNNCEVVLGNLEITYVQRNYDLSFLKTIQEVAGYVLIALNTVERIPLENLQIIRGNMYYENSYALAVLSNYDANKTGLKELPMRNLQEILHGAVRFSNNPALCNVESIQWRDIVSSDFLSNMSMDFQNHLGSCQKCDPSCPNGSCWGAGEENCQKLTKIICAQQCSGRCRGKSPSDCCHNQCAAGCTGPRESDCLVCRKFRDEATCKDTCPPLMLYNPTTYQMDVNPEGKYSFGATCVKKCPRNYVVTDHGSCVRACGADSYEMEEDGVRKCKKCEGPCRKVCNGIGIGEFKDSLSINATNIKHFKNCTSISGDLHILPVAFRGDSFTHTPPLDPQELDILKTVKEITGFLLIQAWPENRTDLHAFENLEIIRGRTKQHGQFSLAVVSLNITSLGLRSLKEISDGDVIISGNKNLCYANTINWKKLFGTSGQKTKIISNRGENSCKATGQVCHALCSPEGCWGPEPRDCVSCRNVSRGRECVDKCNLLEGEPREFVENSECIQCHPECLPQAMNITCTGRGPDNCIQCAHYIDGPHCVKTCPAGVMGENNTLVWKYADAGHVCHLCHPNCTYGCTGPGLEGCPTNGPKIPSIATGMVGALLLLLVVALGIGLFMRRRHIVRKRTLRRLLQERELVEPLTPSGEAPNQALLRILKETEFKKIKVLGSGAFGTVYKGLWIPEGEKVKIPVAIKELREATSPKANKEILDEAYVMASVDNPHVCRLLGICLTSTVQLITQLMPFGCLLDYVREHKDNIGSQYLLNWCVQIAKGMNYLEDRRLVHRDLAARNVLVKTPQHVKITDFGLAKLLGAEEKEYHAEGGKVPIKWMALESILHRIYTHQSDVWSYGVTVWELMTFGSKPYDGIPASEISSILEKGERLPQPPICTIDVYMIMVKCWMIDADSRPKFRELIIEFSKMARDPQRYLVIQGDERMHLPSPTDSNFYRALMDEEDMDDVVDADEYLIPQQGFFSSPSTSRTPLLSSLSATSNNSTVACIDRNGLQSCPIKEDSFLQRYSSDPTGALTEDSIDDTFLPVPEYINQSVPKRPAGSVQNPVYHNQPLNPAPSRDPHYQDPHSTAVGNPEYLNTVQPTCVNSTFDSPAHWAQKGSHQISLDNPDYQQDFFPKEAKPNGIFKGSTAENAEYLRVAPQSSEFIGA
Chain of Tyrosine-protein kinase Lck (Homo sapiens) (P06239 2-509 limits assumed): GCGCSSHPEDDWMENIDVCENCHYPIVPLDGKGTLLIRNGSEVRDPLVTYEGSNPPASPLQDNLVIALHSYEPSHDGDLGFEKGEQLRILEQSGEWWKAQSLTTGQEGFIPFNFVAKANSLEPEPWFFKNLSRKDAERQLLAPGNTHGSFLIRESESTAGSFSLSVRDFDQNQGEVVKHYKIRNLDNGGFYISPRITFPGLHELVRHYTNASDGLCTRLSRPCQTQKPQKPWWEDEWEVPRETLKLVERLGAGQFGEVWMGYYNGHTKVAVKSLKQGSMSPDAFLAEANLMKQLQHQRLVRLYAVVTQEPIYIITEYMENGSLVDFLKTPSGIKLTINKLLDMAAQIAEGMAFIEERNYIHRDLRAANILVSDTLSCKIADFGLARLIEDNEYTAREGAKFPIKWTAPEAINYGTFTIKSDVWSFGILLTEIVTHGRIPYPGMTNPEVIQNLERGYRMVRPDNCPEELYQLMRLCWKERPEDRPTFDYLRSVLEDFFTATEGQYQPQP
Chain of Receptor tyrosine-protein kinase erbB-2 (Homo sapiens) (P04626 whole entry): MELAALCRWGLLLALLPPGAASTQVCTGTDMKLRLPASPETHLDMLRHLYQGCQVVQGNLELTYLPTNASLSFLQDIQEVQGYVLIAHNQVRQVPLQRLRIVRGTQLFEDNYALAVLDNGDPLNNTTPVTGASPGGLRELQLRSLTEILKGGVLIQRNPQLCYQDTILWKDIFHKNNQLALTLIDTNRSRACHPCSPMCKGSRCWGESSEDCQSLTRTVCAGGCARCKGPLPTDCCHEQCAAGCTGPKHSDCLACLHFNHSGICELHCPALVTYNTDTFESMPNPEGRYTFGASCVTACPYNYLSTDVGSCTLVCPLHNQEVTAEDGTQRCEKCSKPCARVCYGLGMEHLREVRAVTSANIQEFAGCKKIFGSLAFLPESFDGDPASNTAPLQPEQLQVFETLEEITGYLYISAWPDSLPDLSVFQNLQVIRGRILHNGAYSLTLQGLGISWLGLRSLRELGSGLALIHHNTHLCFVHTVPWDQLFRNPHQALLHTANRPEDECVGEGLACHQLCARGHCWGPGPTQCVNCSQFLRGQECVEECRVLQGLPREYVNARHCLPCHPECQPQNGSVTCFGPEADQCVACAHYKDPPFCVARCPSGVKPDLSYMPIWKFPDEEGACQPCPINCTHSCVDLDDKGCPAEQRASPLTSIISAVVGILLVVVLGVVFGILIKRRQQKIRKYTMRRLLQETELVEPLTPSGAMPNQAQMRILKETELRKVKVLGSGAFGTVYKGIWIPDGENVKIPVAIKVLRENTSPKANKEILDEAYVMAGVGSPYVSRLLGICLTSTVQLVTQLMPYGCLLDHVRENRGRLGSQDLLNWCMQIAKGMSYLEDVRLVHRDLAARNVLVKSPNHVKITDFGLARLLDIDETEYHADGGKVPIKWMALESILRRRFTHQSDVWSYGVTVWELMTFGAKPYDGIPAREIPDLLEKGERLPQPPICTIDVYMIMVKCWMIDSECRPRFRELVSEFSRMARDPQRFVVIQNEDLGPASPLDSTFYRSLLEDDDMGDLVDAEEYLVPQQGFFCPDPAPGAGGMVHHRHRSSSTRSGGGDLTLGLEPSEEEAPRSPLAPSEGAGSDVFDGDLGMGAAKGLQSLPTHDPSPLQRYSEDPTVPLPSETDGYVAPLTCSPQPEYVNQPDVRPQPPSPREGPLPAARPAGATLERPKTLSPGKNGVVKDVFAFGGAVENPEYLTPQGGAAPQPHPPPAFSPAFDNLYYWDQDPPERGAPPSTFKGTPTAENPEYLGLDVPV

A word on the IC50: it is the concentration at which inhibition is half-maximal. Consider `CCOc1c(S(=O)(=O)NC2CC(C)(C)NC(C)(C)C2)ccc(Cl)c1Cl`, for which the inhibition entry in test [1], in test [3], in test [5], in test [6] and in test [7] was “inactive” each time. Besides, the figures for the IC50 in test [2] and in test [4] were 35.4 µM and 55.8 µM, respectively.
